Compounds with a hit are over-represented: about 0.62% of the library has one in this group of screens.
TNAP inh hi DEA – human TNAP enzyme inhibitors, primary screen, biochemical, luminescent, high phosphate acceptor level, uHTS. purified TNAP, CDP-star luminescence, 1 M DEA. inhibition, % at 20 µM. hit rate 0.03% among 200,000;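 active means over 50% inhibition of tissue-nonspecific alkaline phosphatase at 20 µM in the single-dose screen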;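 further: plate controls were DMSO wells for no effect and EDTA-quenched wells as full inhibition for full effect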
TNAP act hi DEA – TNAP activators at high phosphate acceptor level, primary screen, biochemical, luminescence, uHTS | Alkaline phosphatase, tissue-nonspecific isozyme (Homo sapiens), P05186 | purified TNAP, CDP-star luminescence, 1 M DEA, 30 min; active compounds read high; 0 = EDTA background, 1 = DMSO-only activity | activation factor at 20 µM | 200,000 tested, under 10 active;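 active means activation factor at least 2 at 20 µM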
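Assay system: human TNAP; Input: enzyme diluted 1/800 final; Reagent: CDP-star luminogenic substrate at 100 µM final; Timing: 30 min, room temperature; Signal: luminescence; Evaluation: TNAP activation factor scaled between EDTA and DMSO control wells.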
TNAP inh no acc – human TNAP enzyme inhibitors, primary screen, biochemical, luminescent, no phosphate acceptor, uHTS. hit rate 0.26% among 200,000. inhibition, % at 20 µM. Alkaline phosphatase, tissue-nonspecific isozyme (Homo sapiens), P05186. AID 1012, 2008. purified TNAP, CDP-star luminescence, 30 min;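 active means tissue-nonspecific alkaline phosphatase inhibition above about 50% at 20 µM in the single-dose screen, limit read from the data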;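 further: 0% = DMSO negative control and 100% = EDTA positive control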
PMI act – activators of human PMI, primary screen, biochemical, fluorescence intensity, near-Km mannose 6-phosphate | Mannose-6-phosphate isomerase (Homo sapiens), P34949 | purified human PMI, coupled resazurin fluorescence, 20 min; active compounds read high; 1 = vehicle control, 0 substrate-free wells | activation factor at 20 µM | hit rate 0.005% among 190,000 | AID 1214, 2008;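 active means activation factor of 2 or more at 20 µM, relative to plate controls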
Target sequence (P34949 whole entry, looked up): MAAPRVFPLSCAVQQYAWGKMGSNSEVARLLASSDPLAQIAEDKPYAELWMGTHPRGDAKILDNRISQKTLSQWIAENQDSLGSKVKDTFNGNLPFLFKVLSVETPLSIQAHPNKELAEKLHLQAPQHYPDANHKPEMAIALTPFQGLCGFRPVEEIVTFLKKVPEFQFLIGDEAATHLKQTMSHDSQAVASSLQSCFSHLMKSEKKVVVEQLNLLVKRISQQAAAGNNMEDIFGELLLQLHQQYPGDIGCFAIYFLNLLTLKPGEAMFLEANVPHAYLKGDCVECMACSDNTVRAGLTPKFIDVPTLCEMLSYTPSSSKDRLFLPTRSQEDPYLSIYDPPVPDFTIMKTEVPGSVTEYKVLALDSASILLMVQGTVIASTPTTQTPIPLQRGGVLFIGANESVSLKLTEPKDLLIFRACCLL
PMI act hi M6P – human PMI activators, high substrate, primary screen, biochemical, fluorescence intensity, near-saturating mannose 6-phosphate; hit rate 0.34% among 190,000; coupled PMI enzyme assay, resazurin fluorescence, 20 min; active compounds read high; 1 = untreated enzyme, 0 = substrate-free blank; Mannose-6-phosphate isomerase (Homo sapiens), P34949; activation factor at 20 µM;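 active means activation factor of 2 or more at 20 µM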
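Test system: human phosphomannose isomerase with PGI, G6PDH, diaphorase coupling enzymes / Doses: 20 µM compound, 1% DMSO / Times: enzyme reaction with compound 20 min at room temperature / Measured by: Diaphorase-driven resazurin-to-resorufin fluorescence, excitation 544, emission 590 nm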
Starred values were filed as active, the others as inactive.

`Cc1ccc2c(O)c(C)c(=O)[nH]c2n1` gave TNAP inh hi DEA -8, TNAP act hi DEA 1.1, TNAP inh no acc -5, PMI act 1.1 and PMI act hi M6P 1.1.
Screening O=S(=O)(Nc1ccc2c(c1)nc1n2CCN(Cc2ccccc2)C1)c1ccccc1 returned TNAP inh hi DEA -1, TNAP act hi DEA 1, TNAP inh no acc -3, PMI act 1.5 and PMI act hi M6P 1.9.
For COc1ccc(-c2nc(SC)n(C(=O)c3ccco3)n2)cc1 the results were TNAP inh hi DEA -7, TNAP act hi DEA 1.1, TNAP inh no acc 52*, PMI act 0.9 and PMI act hi M6P 1.
COC(=O)c1ccccc1NC(=O)NCc1c(C)nn(C)c1C was read as TNAP inh hi DEA -1, TNAP act hi DEA 1, TNAP inh no acc 2, PMI act 0.9 and PMI act hi M6P 1.
`Cc1cccc(NS(=O)(=O)c2cc(C(=O)N3CCc4ccccc4C3)ccc2Cl)c1C` gave TNAP inh hi DEA -1, TNAP act hi DEA 1, TNAP inh no acc 4, PMI act 1 and PMI act hi M6P 0.9.
Screening Cc1ccc(S(=O)(=O)N(C)C)cc1NC(=O)COC(=O)c1ccc2c(c1)OCCO2 returned TNAP inh hi DEA -1, TNAP act hi DEA 1, TNAP inh no acc -10, PMI act 1 and PMI act hi M6P 1.
CCCCCCC1(C)NC(=S)N(c2ccccc2)N1 (centres undefined) was read as TNAP inh hi DEA 2, TNAP act hi DEA 1, TNAP inh no acc -6, PMI act 1.9 and PMI act hi M6P 3*.
For COc1ccc(C2CC(c3cccs3)=NN2c2nc(-c3ccccc3)cs2)cc1OC (centres undefined) the results were TNAP inh hi DEA 1, TNAP act hi DEA 1, TNAP inh no acc -52, PMI act 1.6 and PMI act hi M6P 2.1*.
For CCOc1cc(C(c2c(C)[nH][nH]c2=O)c2c(C)[nH][nH]c2=O)ccc1OS(=O)(=O)c1ccc(C)cc1 the results were TNAP inh hi DEA 52*, TNAP act hi DEA 0.5, TNAP inh no acc -13, PMI act 0.9 and PMI act hi M6P 0.9.
Screening C/C(=N\Nc1cccc(C(F)(F)F)c1)c1ccc(O)cc1 returned TNAP inh hi DEA 2, TNAP act hi DEA 1, TNAP inh no acc -16, PMI act 1.6 and PMI act hi M6P 2.1*.
`COc1ccc(/C(=N\Nc2ccccc2C(=O)O)c2ccccc2)cc1` gave TNAP inh hi DEA -4, TNAP act hi DEA 1, TNAP inh no acc -4, PMI act 1.6 and PMI act hi M6P 2.2*.
Cc1ccc(NC(=S)N2CCN(S(=O)(=O)c3c(F)cccc3F)CC2)cc1C was read as TNAP inh hi DEA 2, TNAP act hi DEA 1, TNAP inh no acc -3, PMI act 0.9 and PMI act hi M6P 0.9.
Screening CCC1=C/C(=C/c2sc3ccccc3[n+]2CC)CC(C)(C)C1 returned TNAP inh hi DEA 3, TNAP act hi DEA 1, TNAP inh no acc 0, PMI act 1.6 and PMI act hi M6P 2.3*.
CC/C(=N/Nc1ccccc1Cl)c1cnnc(-c2ccccc2)n1 was read as TNAP inh hi DEA -1, TNAP act hi DEA 1, TNAP inh no acc -2, PMI act 1.6 and PMI act hi M6P 2.1*.
Screening O=C(CSc1ccc2ccccc2c1)NCCc1ccc(O)c(O)c1 returned TNAP inh hi DEA -2, TNAP act hi DEA 1, TNAP inh no acc 54*, PMI act 0.5 and PMI act hi M6P 0.7.
C/C(=N\NC(=O)c1ccccc1)c1ccc(-n2ccnc2)cc1 was read as TNAP inh hi DEA -2, TNAP act hi DEA 1, TNAP inh no acc -6, PMI act 0.9 and PMI act hi M6P 1.
`COc1n[nH]c(C(=O)Nc2nc3ccccc3s2)c1[N+](=O)[O-]` gave TNAP inh hi DEA -6, TNAP act hi DEA 1.1, TNAP inh no acc -72, PMI act 0.9 and PMI act hi M6P 0.8.
For COCCCNC(=O)c1ccc(N2CCCC2)c(NS(=O)(=O)c2ccc(C)cc2)c1 the results were TNAP inh hi DEA -8, TNAP act hi DEA 1.1, TNAP inh no acc -12, PMI act 1.3 and PMI act hi M6P 2.2*.
Screening O=c1cc(CN2CCCc3ccccc32)nc2sccn12 returned TNAP inh hi DEA 0, TNAP act hi DEA 1, TNAP inh no acc -11, PMI act 1.8 and PMI act hi M6P 2.1*.
Screening Nc1cc(F)ccc1N1CCCCCC1 returned TNAP inh hi DEA 0, TNAP act hi DEA 1, TNAP inh no acc -7, PMI act 1.4 and PMI act hi M6P 1.1.
Screening NN/C(=C\[N+](=O)[O-])Nc1ccccc1 returned TNAP inh hi DEA 1, TNAP act hi DEA 1, TNAP inh no acc -2, PMI act 1.7 and PMI act hi M6P 2.6*.
Screening Cc1[nH]c2ccccc2c1/C=N/NC(=O)c1cc(-c2cccs2)[nH]n1 returned TNAP inh hi DEA 13, TNAP act hi DEA 0.9, TNAP inh no acc 81*, PMI act 0.9 and PMI act hi M6P 0.9.
For CCOC(=O)c1c2c3c(cccc3[nH]c1=O)C(=O)c1ccccc1-2 the results were TNAP inh hi DEA 3, TNAP act hi DEA 1, TNAP inh no acc -7, PMI act 1.4 and PMI act hi M6P 1.3.
CCOC(=O)C(=O)Nc1ccccc1C(N)=O was read as TNAP inh hi DEA -4, TNAP act hi DEA 1, TNAP inh no acc -31, PMI act 1 and PMI act hi M6P 1.
`CC(=O)Nc1ccc(SCC(=O)Nc2cc(C)on2)cc1` gave TNAP inh hi DEA -1, TNAP act hi DEA 1, TNAP inh no acc -4, PMI act 1.1 and PMI act hi M6P 1.
For CC1(CC(=O)Nc2ccccc2)NC(=S)N(c2ccccc2)N1 (centres undefined) the results were TNAP inh hi DEA -4, TNAP act hi DEA 1, TNAP inh no acc -13, PMI act 1.3 and PMI act hi M6P 1.1.
`CCOC(=O)c1nc(Nc2ccc(N3CCC(C)CC3)cc2)c2ccccc2n1` gave TNAP inh hi DEA 4, TNAP act hi DEA 1, TNAP inh no acc 0, PMI act 0.8 and PMI act hi M6P 0.8.
COc1cccc(C2SCC(=O)N2c2ccc(Br)cc2)c1OC (centres undefined) was read as TNAP inh hi DEA -2, TNAP act hi DEA 1, TNAP inh no acc -11, PMI act 1.7 and PMI act hi M6P 2.2*.
For Cc1cccc(C(=O)NNC(=O)c2ccccc2)c1 the results were TNAP inh hi DEA -7, TNAP act hi DEA 1.1, TNAP inh no acc -14, PMI act 0.9 and PMI act hi M6P 1.

Source: PubChem BioAssay
